Measured values reported in PMC6957258 (Bioorganic & medicinal chemistry, 2013).
Like-named read-outs stand apart in the source and are kept apart here.

How the values were obtained:
[1] = system: CCI-induced cold allodynia (neuropathic pain model); settings: rat, po; cited from earlier work
[2] = system: capsaicin-induced hypothermia; settings: mice; cited from earlier work
human TRPV1 [3] = target: T1, human TRPV1 (Homo sapiens, UniProt Q8NER1); test: FLIPR antagonism of capsaicin; type: cell-based
human TRPV1 [4] = target: T1, human TRPV1; test: FLIPR antagonism of pH activation, hTRPV1 in CHO cells; type: cell-based; settings: read-out: IC50 [pH], inhibition of pH activation
[5] = system: capsaicin-induced hypothermia; test: Capsaicin-induced hypothermia in mice; type: in vivo; settings: for inhibition of the effect of capsaicin on body temperature: 0.3 mg/Kg po 15 min before capsaicin 3 mg/Kg ip
Outline: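 Mice, n = 5 per group. Body temperature (°C) was recorded after capsaicin challenge, with readings taken up to 60 min. Data are given as mean ± SEM and compared with vehicle-treated animals, with significance at p < 0.05.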

T1 sequence (Q8NER1 whole entry): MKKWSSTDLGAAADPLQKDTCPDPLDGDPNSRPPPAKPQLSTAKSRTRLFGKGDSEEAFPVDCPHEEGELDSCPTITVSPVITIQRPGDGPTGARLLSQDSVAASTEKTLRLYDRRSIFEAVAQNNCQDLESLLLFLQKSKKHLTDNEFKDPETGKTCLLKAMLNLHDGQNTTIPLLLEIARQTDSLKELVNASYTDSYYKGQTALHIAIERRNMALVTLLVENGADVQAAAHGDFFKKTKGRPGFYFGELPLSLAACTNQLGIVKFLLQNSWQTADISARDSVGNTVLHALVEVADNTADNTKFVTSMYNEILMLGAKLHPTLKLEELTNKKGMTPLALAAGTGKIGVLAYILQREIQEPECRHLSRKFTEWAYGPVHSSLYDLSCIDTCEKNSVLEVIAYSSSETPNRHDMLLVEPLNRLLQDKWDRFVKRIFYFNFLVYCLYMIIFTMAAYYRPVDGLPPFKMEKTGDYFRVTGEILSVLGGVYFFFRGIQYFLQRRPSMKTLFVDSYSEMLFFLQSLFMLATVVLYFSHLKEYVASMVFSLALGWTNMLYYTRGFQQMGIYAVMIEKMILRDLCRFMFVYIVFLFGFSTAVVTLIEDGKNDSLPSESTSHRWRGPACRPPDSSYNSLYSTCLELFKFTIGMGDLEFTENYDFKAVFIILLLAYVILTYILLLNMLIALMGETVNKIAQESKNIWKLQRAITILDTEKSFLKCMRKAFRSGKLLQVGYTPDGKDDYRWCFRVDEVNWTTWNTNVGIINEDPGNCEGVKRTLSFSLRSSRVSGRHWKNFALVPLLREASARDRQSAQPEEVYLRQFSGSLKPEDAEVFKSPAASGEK

| SMILES | IC50 (human TRPV1 [4]) [nM] | other results |
| --- | --- | --- |
| CC(C)C[C@H](CN)CC(=O)O [pregabalin] | – | ED50 anti-allodynic efficacy [1]: 42.2 mg/kg |
| CC1CCN(c2nc(C(F)(F)F)ccc2CNC(=O)[C@@H](C)c2ccc(NS(C)(=O)=O)c(F)c2)CC1 [compound 2] | – | effect on capsaicin-induced hypothermia [2]: blocked capsaicin-induced hypothermia; fold better than prototype 1 for CAP antagonism (human TRPV1 [3]; ratio versus 1): approximately 100 fold; ED50 anti-allodynic efficacy [1]: 0.9 mg/kg |
| CC(C(=O)NCc1ccc(C(F)(F)F)nc1SC1CCCC1)c1ccc(NS(C)(=O)=O)c(F)c1 (centres unmarked) [compound 23, N-((2-(Cyclopentylthio)-6-(trifluoromethyl)pyridin-3-yl)methyl)-2-(3-fluoro-4-(methylsulfonamido)phenyl)propanamide] | > 1000 | – |
| CC(C(=O)NCc1ccc(C(F)(F)F)nc1SCC1CCCCC1)c1ccc(NS(C)(=O)=O)c(F)c1 (centres unmarked) [compound 31, N-((2-(Cyclohexylmethylthio)-6-(trifluoromethyl)pyridin-3-yl)methyl)-2-(3-fluoro-4-(methylsulfonamido)phenyl)propanamide] | – | fold less potent than 24 (human TRPV1 [3]; ratio of Ki(CAP) versus 24): 2.5 fold |
| CC(C(=O)NCc1ccc(C(F)(F)F)nc1SCCC(=O)O)c1ccc(NS(C)(=O)=O)c(F)c1 (centres unmarked) [compound 20, 3-(3-((2-(3-Fluoro-4-(methylsulfonamido)phenyl)propanamido)methyl)-6-(trifluoromethyl)pyridin-2-ylthio) propanoic acid] | > 1000 | – |
| CC(C(=O)NCc1ccc(C(F)(F)F)nc1SCc1cccs1)c1ccc(NS(C)(=O)=O)c(F)c1 (centres unmarked) [compound 38, 2-(3-Fluoro-4-(methylsulfonamido)phenyl)-N-((2-(thiophen-2-ylmethylthio)-6-(trifluoromethyl)pyridin-3-yl)methyl)propanamide] | > 1000 | – |
| CC(C(=O)NCc1ccc(C(F)(F)F)nc1SC1CCCCC1C)c1ccc(NS(C)(=O)=O)c(F)c1 (centres unmarked) [compound 28, 2-(3-Fluoro-4-(methylsulfonamido)phenyl)-N-((2-(2-methylcyclohexylthio)-6-(trifluoromethyl)pyridin-3-yl)methyl)propanamide] | > 1000 | – |
| CC(C(=O)NCc1ccc(C(F)(F)F)nc1SCC(F)(F)F)c1ccc(NS(C)(=O)=O)c(F)c1 (centres unmarked) [compound 11, 2-(3-Fluoro-4-(methylsulfonamido)phenyl)-N-((2-(2,2,2-trifluoroethylthio)-6-(trifluoromethyl)pyridin-3-yl)methyl) propanamide] | > 1000 | – |
| C[C@H](C(=O)NCc1ccc(C(F)(F)F)nc1SC1CCCCC1)c1ccc(NS(C)(=O)=O)c(F)c1 [24S, (S)-N-((2-(Cyclohexylthio)-6-(trifluoromethyl)pyridin-3-yl)methyl)-2-(3-fluoro-4-(methylsulfonamido)phenyl)propanamide] | – | effect on capsaicin-induced hypothermia [5]: blocked capsaicin-induced hypothermia; inhibition of the effect of capsaicin on body temperature ([5]; at 15 min): partial inhibition; inhibition of the effect of capsaicin on body temperature ([5]; at 30 min): completely inhibited |
| C[C@H](C(=O)NCc1ccc(C(C)(C)C)cc1)c1ccc(NS(C)(=O)=O)c(F)c1 [compound 1] | – | ED50 anti-allodynic efficacy [1]: 26.6 mg/kg |
| C[C@@H](C(=O)NCc1ccc(C(F)(F)F)nc1SC1CCCCC1)c1ccc(NS(C)(=O)=O)c(F)c1 [24R, (R)-N-((2-(Cyclohexylthio)-6-(trifluoromethyl)pyridin-3-yl)methyl)-2-(3-fluoro-4-(methylsulfonamido)phenyl)propanamide] | > 1000 | – |
| CC(C(=O)NCc1ccc(C(F)(F)F)nc1SCCC(=O)N1CCCC1)c1ccc(NS(C)(=O)=O)c(F)c1 (centres unmarked) [compound 22, 2-(3-Fluoro-4-(methylsulfonamido)phenyl)-N-((2-(3-oxo-3-(pyrrolidin-1-yl)propylthio)-6-(trifluoromethyl)pyridin-3-yl)methyl)propanamide] | > 1000 | – |
| CC(C(=O)NCc1ccc(C(F)(F)F)nc1SCc1ccco1)c1ccc(NS(C)(=O)=O)c(F)c1 (centres unmarked) [compound 37, 2-(3-Fluoro-4-(methylsulfonamido)phenyl)-N-((2-(furan-2-ylmethylthio)-6-(trifluoromethyl)pyridin-3-yl)methyl)propanamide] | > 1000 | – |
| CCC1CCC(Sc2nc(C(F)(F)F)ccc2CNC(=O)C(C)c2ccc(NS(C)(=O)=O)c(F)c2)CC1 (centres unmarked) [compound 29, N-((2-(4-Ethylcyclohexylthio)-6-(trifluoromethyl)pyridin-3-yl)methyl)-2-(3-fluoro-4-(methylsulfonamido)phenyl)propanamide] | > 1000 | – |
| CC(C(=O)NCc1ccc(C(F)(F)F)nc1S(=O)(=O)C1CCCCC1)c1ccc(NS(C)(=O)=O)c(F)c1 (centres unmarked) [compound 26, N-((2-(Cyclohexylsulfonyl)-6-(trifluoromethyl)pyridin-3-yl)methyl)-2-(3-fluoro-4-(methylsulfonamido)phenyl)propanamide] | > 1000 | – |
| CC(C(=O)NCc1ccc(C(F)(F)F)nc1[S+]([O-])C1CCCCC1)c1ccc(NS(C)(=O)=O)c(F)c1 (centres unmarked) [compound 25, N-((2-(Cyclohexylsulfinyl)-6-(trifluoromethyl)pyridin-3-yl)methyl)-2-(3-fluoro-4-(methylsulfonamido)phenyl)propanamide] | > 1000 | – |
